{"data": "Measured values gathered from unrelated publications", "matrix": "plasma"}
{"Structure (SMILES)": "N#Cc1[nH]nnc1-c1csc(-c2ccc(Cl)cc2)n1", "test system": "male Sprague-Dawley rat", "setting": "oral, 10 mg/kg", "quantity": "AUC", "result": "18300 ng·h/mL"}
{"Structure (SMILES)": "CC[C@H](C)[C@H](NC(=O)[C@H](Cc1ccccc1)NC(=O)[C@H](CCC(=O)O)NC(=O)[C@H](CCCNC(=N)N)NC(=O)[C@H](C)NC(=O)[C@H](C)NC(=O)[C@H](CCC(N)=O)NC(=O)[C@H](CCC(=O)O)NC(=O)[C@H](CCC(=O)O)NC(=O)[C@H](CC(C)C)NC(=O)[C@H](Cc1ccc(O)cc1)NC(=O)[C@H](CO)NC(=O)[C@H](CO)NC(=O)[C@@H](NC(=O)[C@H](CC(=O)O)NC(=O)[C@H](CO)NC(=O)[C@@H](NC(=O)[C@H](Cc1ccccc1)NC(=O)[C@@H](NC(=O)CNC(=O)[C@H](CCC(=O)O)NC(=O)[C@H](C)NC(=O)CCc1c[nH]cn1)[C@@H](C)O)[C@@H](C)O)C(C)C)C(=O)N[C@@H](C)C(=O)N[C@@H](Cc1c[nH]c2ccccc12)C(=O)N[C@@H](CC(C)C)C(=O)N[C@H](C(=O)N[C@@H](CCCNC(=N)N)C(=O)NCC(=O)N[C@@H](CCCNC(=N)N)C(=O)N[C@@H](CCCCNC(=O)COCCOCCNC(=O)COCCOCCNC(=O)CC[C@H](NC(=O)CCCCCCCCCCCCCCCCC(=O)O)C(=O)O)C(=O)O)C(C)C", "test system": "rat", "setting": "subcutaneous, 20 nmol/kg", "quantity": "AUC", "result": "1.98 µM·h"}
{"Structure (SMILES)": "COc1cc2c3c(n(CCCN4CCOCC4)c(=O)c2cc1OC)-c1cc2c(cc1C3=O)OCO2", "test system": "female Fischer 344 rat", "setting": "intravenous, 24 mg/m², single dose", "quantity": "AUC(0-inf)", "result": "806 ng·h/mL"}
{"Structure (SMILES)": "CCc1cc(C(=O)NC)c2nccc(N3CCc4c(cc(Cn5ccnc5)cc4-c4cn(C)nc4C(F)(F)F)C3=O)c2c1", "test system": "male Sprague-Dawley rat", "setting": "intravenous, 3 mg/kg", "quantity": "AUC(0-inf)", "result": "1280 ng·h/mL"}
{"Structure (SMILES)": "N#Cc1ccc(Nc2nc(N)cc(Oc3c(F)cc(-c4ccc(C#N)cc4)cc3F)n2)cc1", "test system": "Sprague-Dawley rat", "setting": "intravenous, 1 mg/kg", "quantity": "AUC", "result": "308 ng·h/mL"}
{"Structure (SMILES)": "CCNC(=O)c1nc(-c2ccc3[nH]c(-c4nc(C)no4)cc3c2)c(C)[nH]1", "test system": "Sprague-Dawley rat", "setting": "intravenous, 1 mg/kg", "quantity": "AUC", "result": "2.4 µM·h"}
{"Structure (SMILES)": "CCOC(=O)[C@@]12C[C@@H]1[C@@H](n1ccc3c(NC)nc(C#Cc4ccc(Cl)s4)nc31)[C@H](O)[C@@H]2O", "test system": "male Sprague-Dawley rat", "setting": "oral, 1 mg/kg", "quantity": "AUC(0-inf)", "result": "38.2 ng·h/mL"}
{"Structure (SMILES)": "Cl.Clc1ccc2c(c1)nc(N1CCNCC1)n2Cc1ccccc1", "test system": "rat", "setting": "oral, 5 mg/kg", "quantity": "AUC", "result": "1.5 µM·h"}
{"Structure (SMILES)": "C=CC(=O)N1CC2CC(n3nc(-c4ccc(C(=O)Nc5ccccn5)cc4)c4c(N)ncnc43)CC2C1 (centres unmarked)", "test system": "male Wistar rat", "setting": "oral, 3 mg/kg", "quantity": "AUC(0-t)", "result": "908 ng·h/mL"}
{"Structure (SMILES)": "N#Cc1[nH]nnc1-c1cccc(OCc2cc(C(F)(F)F)ccc2C(F)(F)F)c1", "test system": "male Sprague-Dawley rat", "setting": "oral, 10 mg/kg", "quantity": "AUC", "result": "46400 ng·h/mL"}
{"Structure (SMILES)": "Cc1noc(-c2cc3cc(-c4nc(C(=O)NCc5ccncc5)[nH]c4C)ccc3[nH]2)n1", "test system": "Sprague-Dawley rat", "setting": "intravenous, 1 mg/kg", "quantity": "AUC", "result": "3 µM·h"}
